Source: ChEMBL document CHEMBL1123566, “Synthesis and cardiac electrophysiological activity of 2- and 3-[(substituted phenyl)alkyl]quinuclidines. Structure-activity relationships” (1987)
“And” between values parts separate entries of the source, which are not always exact repeats. Equal entries are not always repeated.

How the values were obtained:
Canis familiaris [1] = organism: Canis familiaris; assay: In vitro electrophysiological evaluation in canine cardiac Purkinje fibres reported as percent change Vmax at 10 uM at concentration range of 0.1-100 uM; Minimal (<10% decrease or increase in Vmax).; type: functional, organism-based; conditions: Canis lupus familiaris, Purkinje fiber
Procedure, shortened: (§1)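 Canine cardiac Purkinje fibres, intracellular microelectrode recording, paced at a basic cycle length of 1 s. APD95 and Vmax read simultaneously. Compound: 10 mM stock in deionized water, diluted into Tyrode's solution, tested over the stated concentration range. Each fibre used once as its own control. Result is % change from control, given at 10 µM or as the maximum with its concentration. M = <10% decrease or an increase in Vmax.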

Canis familiaris [2] = organism: Canis familiaris; assay: In vitro electrophysiological evaluation in canine cardiac ventricular muscle reported as maximum % change for conduction time(CT) at 0.1-10 uM concentration range; Minimal (<10% decrease or increase in CT).; type: functional, Canis lupus familiaris, Muscle tissue
Procedure, shortened: (§2)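 Canine right ventricle and papillary muscle strips in oxygenated Tyrode's solution, fitted with stimulating and recording electrodes. The extra-stimulus conduction-interval method was adapted for in vitro use. FRP and CT were read from a conduction-interval curve before and after various compound concentrations, and expressed as percent change from control. Compounds were taken from 10 mM deionized-water stock into Tyrode's. Each strip was used once as its own control.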

Canis familiaris [3] = organism: Canis familiaris; assay: In vitro electrophysiological activity in canine cardiac occurred is 10 uM.; type: functional, Canis lupus familiaris, Heart
Canis familiaris [4] = organism: Canis familiaris; assay: In vitro electrophysiological evaluation in canine cardiac ventricular muscle reported as maximum % change for functional refractory period (FRP) at 0.1-10 uM concentration range; concentration at which it occurred is 10 uM.; design: species or system Canis lupus familiaris, Muscle tissue; procedure, shortened: as §2
Canis familiaris [5] = assay: Left ventricular refractory period was determined by intraduodenal administration of 30 mg/kg (high dose) of compound in anesthetized dogs. Value was reported for experiment 1; type: functional, Canis lupus familiaris, Cardiac ventricle
Procedure, shortened: (§3)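 Anesthetized dogs received two intraduodenal doses, the second cumulative (low dose/high dose). Left ventricular FRP and CT were measured 15, 30 and 45 min after dosing. Heart rate and mean blood pressure were taken during nonpacing intervals. Values are percent change from control. The vehicle was 5% dextrose in water/tragacanth. Activity was defined as ≥12% prolongation of FRP or CT.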

Canis familiaris [6] = assay: Heart rate was determined by intraduodenal administration of two dosages of 30 mg/kg of compound in anesthetized dogs. Value was reported for experiment 1; type: functional, Canis lupus familiaris
Procedure, shortened: (§4)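 Anesthetized dogs; compound given intraduodenally, generally as two doses, the second a cumulative (high) dose. LV functional refractory period and conduction time measured 15, 30 and 45 min after dosing; heart rate and blood pressure measured during nonpacing intervals. Values are % change from control, given per individual animal. Active if FRP or CT prolonged by ≥12%.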

Canis familiaris [7] = organism: Canis familiaris; assay: In vitro electrophysiological evaluation in canine cardiac Purkinje fibres reported as percent change Vmax at 10 uM at concentration range of 0.1-100 uM.; type: functional, organism-based; conditions: Canis lupus familiaris, Purkinje fiber; procedure, shortened: as §1
Canis familiaris [8] = assay: Conduction time was determined by intraduodenal administration of 10 mg/kg (high dose) of compound in anesthetized dogs. Value was reported for experiment 2; type: functional, Canis lupus familiaris; procedure, shortened: as §4
Canis familiaris [9] = assay: Heart rate was determined by intraduodenal administration of two dosages of 10 mg/kg of compound in anesthetized dogs. Value was reported for experiment 2; type: functional, Canis lupus familiaris; procedure, shortened: as §4
Canis familiaris [10] = organism: Canis familiaris; assay: In vitro electrophysiological evaluation in canine cardiac occurred is 100 uM.; type: functional; conditions: Canis lupus familiaris; Heart
Canis familiaris [11] = assay: Left ventricular refractory period was determined by intraduodenal administration of 10 mg/kg (low dose) of compound in anesthetized dogs. Value was reported for experiment 1; type: functional, Canis lupus familiaris, Cardiac ventricle; procedure, shortened: as §3
Canis familiaris [12] = assay: Heart rate was determined by intraduodenal administration of two dosages of 10 mg/kg of compound in anesthetized dogs. Value was reported for experiment 1; type: functional, Canis lupus familiaris; procedure, shortened: as §4
Canis familiaris [13] = organism: Canis familiaris; assay: In vitro electrophysiological evaluation in canine cardiac Purkinje fibres reported as maximum percent change Vmax concentration range of 0.1-10 uM; Minimal (<10% decrease or increase in Vmax).; type: functional; conditions: Canis lupus familiaris; Purkinje fiber; procedure, shortened: as §1
Canis familiaris [14] = assay: Mean arterial blood pressure was determined by intraduodenal administration of two dosages of 3 mg/kg of compound in anesthetized dogs. Value was reported for experiment 2; type: functional, Canis lupus familiaris
Canis familiaris [15] = assay: Mean arterial blood pressure was determined by intraduodenal administration of two dosages of 10 mg/kg of compound in anesthetized dogs. Value was reported for experiment 2; type: functional, Canis lupus familiaris; procedure, shortened: as §3
Canis familiaris [16] = organism: Canis familiaris; assay: In vitro electrophysiological activity in canine cardiac occurred is 100 uM.; type: functional, Canis lupus familiaris, Heart
Canis familiaris [17] = assay: Conduction time was determined by intraduodenal administration of 30 mg/kg (high dose) of compound in anesthetized dogs. Value was reported for experiment 1; type: functional, Canis lupus familiaris; procedure, shortened: as §4
Canis familiaris [18] = assay: Conduction time was determined by intraduodenal administration of 3 mg/kg (low dose) of compound in anesthetized dogs. Value was reported for experiment 2; type: functional, Canis lupus familiaris; procedure, shortened: as §4
Canis familiaris [19] = assay: Mean arterial blood pressure was determined by intraduodenal administration of two dosages of 10 mg/kg of compound in anesthetized dogs. Value was reported for experiment 1; type: functional, Canis lupus familiaris; procedure, shortened: as §3
Canis familiaris [20] = organism: Canis familiaris; assay: In vitro electrophysiological evaluation in canine cardiac Purkinje fibres reported as maximum percent change Vmax concentration range of 0.1-100 uM; conduction block; type: functional; conditions: Canis lupus familiaris; Purkinje fiber; procedure, shortened: as §1
Canis familiaris [21] = organism: Canis familiaris; assay: In vitro electrophysiological evaluation in canine cardiac ventricular muscle reported as % change for conduction time(CT) at 10 uM at 0.1-10 uM concentration range; Minimal (<10% decrease or increase in CT).; type: functional, Canis lupus familiaris, Muscle tissue
Canis familiaris [22] = assay: Conduction time was determined by intraduodenal administration of 10 mg/kg (low dose) of compound in anesthetized dogs. Value was reported for experiment 1; type: functional, Canis lupus familiaris; procedure, shortened: as §4
Canis familiaris [23] = organism: Canis familiaris; assay: In vitro electrophysiological evaluation in canine cardiac Purkinje fibres reported as % change for action potential duration at a concentration of 10 uM; type: functional, Canis lupus familiaris, Purkinje fiber; procedure, shortened: as §1
Canis familiaris [24] = assay: Left ventricular refractory period was determined by intraduodenal administration of 3 mg/kg (low dose) of compound in anesthetized dogs. Value was reported for experiment 2; type: functional, Canis lupus familiaris, Cardiac ventricle; procedure, shortened: as §3
Canis familiaris [25] = assay: Heart rate was determined by intraduodenal administration of two dosages of 3 mg/kg of compound in anesthetized dogs. Value was reported for experiment 2; type: functional, Canis lupus familiaris; procedure, shortened: as §4
Canis familiaris [26] = assay: Left ventricular refractory period was determined by intraduodenal administration of 10 mg/kg (high dose) of compound in anesthetized dogs. Value was reported for experiment 2; type: functional, Canis lupus familiaris, Cardiac ventricle; procedure, shortened: as §3
Canis familiaris [27] = organism: Canis familiaris; assay: In vitro electrophysiological evaluation in canine cardiac Purkinje fibres reported as percent change Vmax at 10 uM at concentration range of 0.1-10 uM; Minimal (<10% decrease or increase in Vmax).; type: functional; conditions: Canis lupus familiaris, Purkinje fiber; procedure, shortened: as §1
Canis familiaris [28] = organism: Canis familiaris; assay: In vitro electrophysiological evaluation in canine cardiac ventricular muscle reported as % change for the functional refractory period (FRP) at 10 uM at concentration range of 0.1-10 uM; design: species or system Canis lupus familiaris, Muscle tissue; procedure, shortened: as §2
Canis familiaris [29] = assay: Mean arterial blood pressure was determined by intraduodenal administration of two dosages of 30 mg/kg of compound in anesthetized dogs. Value was reported for experiment 1; type: functional, Canis lupus familiaris; procedure, shortened: as §3

SMILES: Cl.O=C1C2CCN(CC2)C1CCCc1ccc(Cl)cc1 (centres undefined)
- Vmax (Canis familiaris [1]): < 10%
- CT (Canis familiaris [2]): <10%
- APD95 (Canis familiaris [3]): 6%
- FRP (Canis familiaris [4]): 39% and 23%
- LV FRP (Canis familiaris [5]): 19%
- HR (Canis familiaris [6]): -31%
- Vmax (Canis familiaris [7]): -41%
- CT (Canis familiaris [8]): 13%
- HR (Canis familiaris [9]): -14%
- Vmax (Canis familiaris [10]): -12%
- LV FRP (Canis familiaris [11]): 15%
- HR (Canis familiaris [12]): -17%
- Vmax (Canis familiaris [13]): < 10%
- Mean blood pressure (Canis familiaris [14]): 20%
- Mean blood pressure (Canis familiaris [15]): 24%
- APD95 (Canis familiaris [16]): -11% and -18%
- CT (Canis familiaris [17]): 2%
- CT (Canis familiaris [18]): 3%
- Mean blood pressure (Canis familiaris [19]): -4%
- Vmax (Canis familiaris [20]): < 10%
- CT (Canis familiaris [21]): <10%
- CT (Canis familiaris [22]): 0%
- APD95 (Canis familiaris [23]): 6%
- LV FRP (Canis familiaris [24]): 5%
- HR (Canis familiaris [25]): -2%
- LV FRP (Canis familiaris [26]): 9%
- Vmax (Canis familiaris [27]): < 10%
- FRP (Canis familiaris [28]): 39% and 23%
- Mean blood pressure (Canis familiaris [29]): 5%
